The target of assay [1] is T1, Peroxisome proliferator-activated receptor gamma (Homo sapiens) (UniProt P37231).
T1 sequence (whole entry): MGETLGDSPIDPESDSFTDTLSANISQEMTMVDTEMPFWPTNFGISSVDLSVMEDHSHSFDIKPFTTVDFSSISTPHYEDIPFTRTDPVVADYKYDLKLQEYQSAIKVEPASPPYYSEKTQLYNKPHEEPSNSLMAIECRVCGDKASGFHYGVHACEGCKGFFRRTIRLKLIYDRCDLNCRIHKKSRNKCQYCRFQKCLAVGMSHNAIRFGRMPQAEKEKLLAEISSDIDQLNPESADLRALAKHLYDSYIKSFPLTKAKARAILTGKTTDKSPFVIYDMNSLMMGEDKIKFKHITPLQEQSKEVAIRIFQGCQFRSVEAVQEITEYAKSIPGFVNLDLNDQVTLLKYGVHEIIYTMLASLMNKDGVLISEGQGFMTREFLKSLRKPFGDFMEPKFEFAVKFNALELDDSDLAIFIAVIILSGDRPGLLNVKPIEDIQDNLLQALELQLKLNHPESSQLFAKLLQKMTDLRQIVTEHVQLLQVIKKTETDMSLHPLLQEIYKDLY
Description: Activation of PPARgamma transcriptional activity in U20S cells at 0.01 to 1 uM. In kind it is functional, cell-based. The conditions noted are these: U2OS. The gist of the method:
(§1)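 U2OS cells transfected with PPARγ expression plasmid, matching reporter plasmid and pCMV-β-galactosidase as internal control; reporter transcriptional activity measured with or without 1 μM pioglitazone stimulation; means of triplicate cultures.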

The target in assay [2] is T2, Peroxisome proliferator-activated receptor gamma (Homo sapiens, UniProt P37231).
T2 sequence (P37231 whole entry): T1 sequence (whole entry)
Description: Binding affinity to PPARgamma.

In assay [3] the test system is 3T3-L1. Description: Stimulation of mouse 3T3-L1 cells differentiation at 2 to 4 uM in presence of guanosine. In kind it is functional, cell-based. Summed up: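 3T3-L1 cells with 50 μM guanosine added to suppress IMPDH-related effects; adipocyte differentiation stimulation examined at 2–4 μM.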
The subject of assay [4] is 3T3-L1. Description: Inhibition of mouse 3T3-L1 cell differentiation at 2 uM.
The target in assay [5] is T1, Peroxisome proliferator-activated receptor gamma (Homo sapiens). In words: Antagonist activity at pioglitazone-stimulated PPARgamma transcriptional activity in U2OS cells at 1 uM. In kind it is functional, cell-based. The gist of the method:
as §1

For assay [6], the system named is 3T3-L1. In words: Inhibition of mouse 3T3-L1 cell differentiation assessed as minimal effective concentration by oil-red O staining method.
Assay [7] concerns 3T3-L1. In words: Inhibition of mouse 3T3-L1 cell differentiation by oil-red O staining method. In kind it is functional. Summed up: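 Insulin-induced differentiation of 3T3-L1 pre-adipocytes into adipocytes; reduction in oil-red O stained cells judged under a microscope to give minimal inhibitory concentration.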
Assay [8] relates to 3T3-L1 (Mus musculus). In words: Inhibition of [1-14C]sodium acetate uptake in mouse 3T3-L1 cells at 2 uM.

≈ marks a conversion by molar mass, not a printed value. Calls of active or inactive are those of the source.

As a reminder, the Kd is the equilibrium constant for the complex coming apart. A low value points to tighter binding. As usually defined, the MIC is the smallest concentration in the dilution series that meets the test's criterion for growth inhibition. Low values mean inhibition by little substance, high ones a need for much substance. Usually inhibition stands for the percentage by which the read-out fell short of the control. Lower therefore signals a weak effect.

With `COc1c(C)c2c(c(O)c1C/C=C(\C)CCC(=O)O)C(=O)OC2` [MYCOPHENOLIC ACID], the result in assay [1], in assay [3], in assay [4] and in assay [5] was Active. The molecule also returned a Kd in assay [2] of 110 µM. In addition, in assay [6], the Activity is 0.2 µM.

Turning to `COC(=O)CC/C(C)=C/Cc1c(O)c2c(c(C)c1OC)COC2=O`, the result in assay [4] and in assay [5] was Active.

With `C/C=C/C1=CC(=O)[C@@H](O)[C@@H]1O` [TERREIN], in assay [7], inhibition of growth (MIC) required 81 µM (≈ 12.5 µg/mL).

With `CCOC(=O)COc1c(C)c2c(c(OCOCCOC)c1C/C=C(\C)CCC(=O)OC)C(=O)OC2`, the result in assay [4] was inactive.

`COC(=O)CC/C(C)=C/Cc1c(OC)c(C)c2c(c1OS(=O)(=O)c1ccc(C)cc1)C(=O)OC2`: the result in assay [4] was inactive.

The molecule `CCOC(=O)COc1c(C)c2c(c(O)c1C/C=C(\C)CCC(=O)OC)C(=O)OC2` registered an inhibition in assay [8] of 0%. The result in assay [4] was inactive.

In assay [8], `COc1c(C)c2c(c(OC(C)=O)c1C/C=C(\C)CCC(=O)O)C(=O)OC2` returned an inhibition of 86%. Further, the outcome in assay [4] and in assay [5] was Active.

Turning to `COc1c(C)c2c(c(OC)c1C/C=C(\C)CCC(=O)O)C(=O)OC2`, the outcome in assay [4] was inactive.

`COC(=O)CC/C(C)=C/Cc1c(O)c(C)c2c(c1OS(=O)(=O)c1ccc(C)cc1)C(=O)OC2`: the outcome in assay [4] was inactive.

In the case of `COC(=O)CC/C(C)=C/Cc1c(O)c(C)c2c(c1O)C(=O)OC2`, the result in assay [4] was inactive.

`COC(=O)CC/C(C)=C/Cc1c(OC)c(C)c2c(c1OC)C(=O)OC2`: the outcome in assay [4] was inactive.

In assay [8], `COC(=O)CC/C(C)=C/Cc1c(O)c2c(c(C)c1OC(=O)c1ccncc1)COC2=O` came in with an inhibition of 3%. The result in assay [4] was inactive.

`COCCOCOc1c(C/C=C(\C)CCC(=O)OC)c(O)c(C)c2c1C(=O)OC2`: the inhibition in assay [8] amounted to 10%. The result in assay [4] was inactive.

With `COCCOCOc1c(C/C=C(\C)CCC(=O)OC)c(OC(=O)c2ccncc2)c(C)c2c1C(=O)OC2`, the result in assay [4] was inactive.

Turning to `C/C(=C\Cc1c(O)c(C)c2c(c1O)C(=O)OC2)CCC(=O)O`, the result in assay [4] was inactive.

As to `COC(=O)CC/C(C)=C/Cc1c(O)c2c(c(C)c1OC(=O)c1cccnc1)COC2=O`, the result in assay [4] was inactive.

In the case of `COCCOCOc1c(C/C=C(\C)CCC(=O)OC)c(OC(=O)c2cccnc2)c(C)c2c1C(=O)OC2`, the outcome in assay [4] was inactive.

The values above are taken from ChEMBL document CHEMBL1149659 (Bioorg Med Chem Lett, 2007).
